Measured values as given in ChEMBL document CHEMBL1148053, “(+)-(S)-dihydroaeruginoic acid, an inhibitor of Septoria tritici and other phytopathogenic fungi and bacteria, produced by Pseudomonas fluorescens” (1994).

Legend:
Rhizoctonia solani [1] = test: Antifungal activity against Rhizoctonia solani DL5588 assessed as colony reduction at 100 ug/disk after 2 to 6 days by paper disk agar diffusion method relative to control; format: functional; set-up: scale not given: the % may be the effect or the level left
How it was run: (§1)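 Tested on one-fourth-strength potato dextrose agar. A 5-mm mycelial agar plug from the colony edge was placed at the dish centre. A 6-mm disc with the compound in Me₂CO and an Me₂CO-only control disc were set on opposite sides, each 30 mm from the plug. After 2-6 days, colony radii were measured along the line joining the discs. Values are the mean of nine (3 weighings × 3 discs), analysed by two-way ANOVA.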

Rhizoctonia solani [2] = test: Antifungal activity against Rhizoctonia solani DL5588 assessed as colony reduction at 200 ug/disk after 2 to 6 days by paper disk agar diffusion method relative to control; format: functional; set-up: scale not given: the % may be the effect or the level left; how it was run: as §1
Globisporangium ultimum [3] = test: Antifungal activity against Pythium ultimum RG-5601 assessed as colony reduction at 100 ug/disk after 2 to 6 days by paper disk agar diffusion method relative to control; format: functional; set-up: scale not given: the % may be the effect or the level left
How it was run: (§2)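 Paper-disc agar-diffusion on one-fourth-strength PDA. Mycelial agar plug (5 mm) from culture edge placed at plate centre; 6-mm disc loaded with compound in Me2CO and Me2CO-only control disc set on opposite sides, each 30 mm from plug. After 2-6 days (per growth rate), colony radii measured along line joining disc centres. Three separate weighings × three discs (nine) per organism; two-way ANOVA.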

Globisporangium ultimum [4] = test: Antifungal activity against Pythium ultimum RG-5601 assessed as colony reduction at 200 ug/disk after 2 to 6 days by paper disk agar diffusion method relative to control; format: functional; set-up: scale not given: the % may be the effect or the level left; how it was run: as §2
Botrytis cinerea [5] = test: Antifungal activity against Botrytis cinerea DL6050 assessed as colony reduction at 100 ug/disk after 2 to 6 days by paper disk agar diffusion method relative to control; format: functional; set-up: scale not given: the % may be the effect or the level left; how it was run: as §1
Botrytis cinerea [6] = test: Antifungal activity against Botrytis cinerea DL6050 assessed as colony reduction at 200 ug/disk after 2 to 6 days by paper disk agar diffusion method relative to control; format: functional; set-up: scale not given: the % may be the effect or the level left; how it was run: as §1
Athelia rolfsii [7] = test: Antifungal activity against Sclerotium rolfsii RG-1984 assessed as colony reduction at 100 ug/disk after 2 to 6 days by paper disk agar diffusion method relative to control; format: functional, Agroathelia rolfsii; set-up: scale not given: the % may be the effect or the level left; how it was run: as §2
Athelia rolfsii [8] = test: Antifungal activity against Sclerotium rolfsii RG-1984 assessed as colony reduction at 200 ug/disk after 2 to 6 days by paper disk agar diffusion method relative to control; format: functional, Agroathelia rolfsii; set-up: scale not given: the % may be the effect or the level left; how it was run: as §2
[9] = test system: Colletotrichum gloeosporioides; test: Antifungal activity against Colletotrichum gloeosporioides DL5605 assessed as colony reduction at 100 ug/disk after 2 to 6 days by paper disk agar diffusion method relative to control; format: functional; set-up: scale not given: the % may be the effect or the level left; how it was run: as §1
[10] = test system: Colletotrichum gloeosporioides; test: Antifungal activity against Colletotrichum gloeosporioides DL5605 assessed as colony reduction at 200 ug/disk after 2 to 6 days by paper disk agar diffusion method relative to control; format: functional; set-up: scale not given: the % may be the effect or the level left; how it was run: as §1
Fusarium oxysporum [11] = test: Antifungal activity against Fusarium oxysporum Fo0593-22 assessed as colony reduction at 100 ug/disk after 2 to 6 days by paper disk agar diffusion method relative to control; format: functional; set-up: scale not given: the % may be the effect or the level left; how it was run: as §1
Fusarium oxysporum [12] = test: Antifungal activity against Fusarium oxysporum Fo0593-22 assessed as colony reduction at 200 ug/disk after 2 to 6 days by paper disk agar diffusion method relative to control; format: functional; set-up: scale not given: the % may be the effect or the level left; how it was run: as §1
Bacillus subtilis [13] = test: Antibacterial activity against Bacillus subtilis Bs1091 at 100 ug/disk by paper disk agar diffusion method; format: functional; conditions: read-out: IZ
How it was run: (§3)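 Paper-disc agar-diffusion assay on Luria agar (tryptone, yeast extract, NaCl, agar), the medium used for maintaining and testing the bacteria. The compound was dissolved in Me₂CO and absorbed onto 6-mm paper discs at the stated amount per disc. Three separately weighed solutions were used, with three discs each, giving nine measurements per organism.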

Bacillus subtilis [14] = test: Antibacterial activity against Bacillus subtilis Bs1091 at 200 ug/disk by paper disk agar diffusion method; format: functional; conditions: read-out: IZ; how it was run: as §3
Pantoea agglomerans [15] = test: Antibacterial activity against Erwinia herbicola SM-824 at 100 ug/disk by paper disk agar diffusion method; format: functional; conditions: read-out: IZ; how it was run: as §3
Pantoea agglomerans [16] = test: Antibacterial activity against Erwinia herbicola SM-824 at 200 ug/disk by paper disk agar diffusion method; format: functional; conditions: read-out: IZ; how it was run: as §3
Staphylococcus [17] = test: Antibacterial activity against Staphylococcus albus Sal1091-4 at 100 ug/disk by paper disk agar diffusion method; format: functional; conditions: read-out: IZ; how it was run: as §3
Staphylococcus [18] = test: Antibacterial activity against Staphylococcus albus Sal1091-4 at 200 ug/disk by paper disk agar diffusion method; format: functional; conditions: read-out: IZ; how it was run: as §3
Pseudomonas fluorescens [19] = test: Antibacterial activity against Pseudomonas fluorescens PFM2 at 100 ug/disk by paper disk agar diffusion method; format: functional; conditions: read-out: IZ; how it was run: as §3
Pseudomonas fluorescens [20] = test: Antibacterial activity against Pseudomonas fluorescens PFM2 at 200 ug/disk by paper disk agar diffusion method; format: functional; conditions: read-out: IZ; how it was run: as §3
Zymoseptoria tritici [21] = test: Antifungal activity against Septoria tritici ISR-SE93 assessed as diameter of zone of inhibition at 100 ug/disk after 2 to 6 days by paper disk agar diffusion method; conditions: read-out: IZ
Zymoseptoria tritici [22] = test: Antifungal activity against Septoria tritici ISR-SE93 assessed as diameter of zone of inhibition at 200 ug/disk after 2 to 6 days by paper disk agar diffusion method; conditions: read-out: IZ

Row | SMILES | Activity (Rhizoctonia solani [1]) | Activity (Rhizoctonia solani [2]) | Activity (Globisporangium ultimum [3]) | Activity (Globisporangium ultimum [4]) | Activity (Botrytis cinerea [5]) | Activity (Botrytis cinerea [6]) | Activity (Athelia rolfsii [7]) | Activity (Athelia rolfsii [8]) | Activity [9] | Activity [10] | Activity (Fusarium oxysporum [11]) | Activity (Fusarium oxysporum [12]) | zone of inhibition at 100 µg/disc (Bacillus subtilis [13]) | zone of inhibition at 200 µg/disc (Bacillus subtilis [14]) | zone of inhibition at 100 µg/disc (Pantoea agglomerans [15]) | zone of inhibition at 200 µg/disc (Pantoea agglomerans [16]) | zone of inhibition at 100 µg/disc (Staphylococcus [17]) | zone of inhibition at 200 µg/disc (Staphylococcus [18]) | zone of inhibition at 100 µg/disc (Pseudomonas fluorescens [19]) | zone of inhibition at 200 µg/disc (Pseudomonas fluorescens [20]) | also measured
1 | O=C(O)[C@H]1CSC(c2ccccc2O)=N1 | 1% | 5% | 22% | 43% | 27% | 43% | 32% | 53% | 8% | 10% | 8% | 15% | 10.8 mm | 13.3 mm | 6.7 mm | 8.7 mm | 20.2 mm | 26.2 mm | 0 mm | 0 mm | zone of inhibition at 100 µg/disc (Zymoseptoria tritici [21]): 0 mm; zone of inhibition at 200 µg/disc (Zymoseptoria tritici [22]): 13 mm
2 | O=C(O)[C@@H]1CSC(c2ccccc2O)=N1 | 6% | 17% | 12% | 33% | 36% | 46% | 32% | 52% | 8% | 9% | 5% | 11% | 14.9 mm | 19.7 mm | 8.2 mm | 10.4 mm | 22 mm | 28.2 mm | 0 mm | 0 mm | zone of inhibition at 100 µg/disc (Zymoseptoria tritici [21]): 0 mm; zone of inhibition at 200 µg/disc (Zymoseptoria tritici [22]): 13 mm
